Results taken from ChEMBL document CHEMBL4270537, “Design and biological evaluation of novel triaryl pyrazoline derivatives with dioxane moiety for selective BRAFV600E inhibition” (Eur J Med Chem, 2018).

Columns and labels:
[1] = Antiproliferative activity against human WM1361 cells after 48 hrs by MTT assay; assay type: functional; settings: WM1361, 48 h
Summary of the method: (§1)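 MTT reduction assay. Cell lines grown to log phase in DMEM with 10% FBS (A375 in DMEM with sodium pyruvate added), seeded at 10⁴ cells/well in 96-well plates. Three replicate wells per concentration, each assay run three times, GI50 averaged.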

HT-29 = test: Antiproliferative activity against human HT-29 cells after 48 hrs by MTT assay; assay type: functional; settings: HT-29, 48 h; summary of the method: as §1
HCT-116 = test: Antiproliferative activity against human HCT116 cells after 48 hrs by MTT assay; assay type: functional; settings: HCT-116, 48 h; summary of the method: as §1
[2] = Cytotoxicity against human LO2 cells assessed as decrease in cell viability after 48 hrs by MTT assay; assay type: cell-based, L02; summary of the method: as §1
[3] = molecular target: Mitogen-activated protein kinase 14 (Homo sapiens, UniProt Q16539); test: Inhibition of N-terminal flag-tagged p38alpha (unknown origin) expressed in baculovirus expression system using MBP as substrate preincubated for 5 mins followed by substrate addition measured after 60 mins in presence of [gamma-32P]ATP by topcount scintillation method
Chain of Mitogen-activated protein kinase 14 (Q16539 whole entry): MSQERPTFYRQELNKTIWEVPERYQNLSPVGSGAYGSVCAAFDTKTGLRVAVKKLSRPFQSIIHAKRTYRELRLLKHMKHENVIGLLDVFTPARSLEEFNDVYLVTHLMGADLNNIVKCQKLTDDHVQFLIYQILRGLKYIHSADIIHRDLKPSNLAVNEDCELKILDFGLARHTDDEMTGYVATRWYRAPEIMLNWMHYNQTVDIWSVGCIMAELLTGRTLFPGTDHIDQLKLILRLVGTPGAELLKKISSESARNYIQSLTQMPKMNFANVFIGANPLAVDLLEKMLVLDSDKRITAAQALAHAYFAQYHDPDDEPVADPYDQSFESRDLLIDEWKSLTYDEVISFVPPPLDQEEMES
Summary of the method: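 Baculovirus-expressed N-terminal FLAG-tagged kinases in 25 mM HEPES pH 7.5, 10 mM Mg acetate, 1 mM DTT, 0.5 µM ATP plus [γ-³²P]ATP, 50 µL. p38α: 100 ng enzyme, MBP substrate. JNK1: 10 ng enzyme, 1 µg c-Jun. Compound and enzyme preincubated 5 min, ATP started the reaction, 60 min at 30 °C. Stopped with 10% TCA, filtered, washed with 3% phosphoric acid, counted by TopCount.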

A-375 [4] = test: Induction of apoptosis in human A375 cells assessed as early apoptotic cells at 2 uM after 48 hrs by Annexin V-FITC/PI staining based flow cytometry (reference value: 5.42%); assay type: functional
Summary of the method: (§2)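 Apoptosis time course. A375 cells in 24-well plates (about 10⁵/well) at 2 µM for 0, 24, 48 and 72 h. Harvested by trypsin, washed in PBS, stained 15 min at room temperature in the dark with Annexin V-FITC/PI, analysed by flow cytometry.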

A-375 [5] = test: Induction of apoptosis in human A375 cells assessed as viable cells at 2 uM after 72 hrs by Annexin V-FITC/PI staining based flow cytometry (reference value: 89.4%); assay type: functional; settings: A-375, 72 h, read-out: Activity
A-375 [6] = test: Induction of apoptosis in human A375 cells assessed as late apoptotic cells at 2 uM after 72 hrs by Annexin V-FITC/PI staining based flow cytometry (reference value: 3.61%); assay type: functional; summary of the method: as §2
A-375 [7] = test: Induction of apoptosis in human A375 cells assessed as necrotic cells at 2 uM after 72 hrs by Annexin V-FITC/PI staining based flow cytometry (reference value: 1.55%); assay type: functional
A-375 [8] = test: Induction of apoptosis in human A375 cells assessed as viable cells at 5 uM after 24 hrs by Annexin V-FITC/PI staining based flow cytometry (reference value: 88.7%); assay type: functional; settings: A-375, 24 h, read-out: Activity
A-375 [9] = test: Induction of apoptosis in human A375 cells assessed as early apoptotic cells at 5 uM after 24 hrs by Annexin V-FITC/PI staining based flow cytometry (reference value: 5.45%); assay type: functional
A-375 [10] = test: Induction of apoptosis in human A375 cells assessed as late apoptotic cells at 5 uM after 24 hrs by Annexin V-FITC/PI staining based flow cytometry (reference value: 4.26%); assay type: functional
A-375 [11] = test: Induction of apoptosis in human A375 cells assessed as necrotic cells at 5 uM after 24 hrs by Annexin V-FITC/PI staining based flow cytometry (reference value: 1.61%); assay type: functional
A-375 [12] = test: Induction of apoptosis in human A375 cells assessed as late apoptotic cells at 10 uM after 24 hrs by Annexin V-FITC/PI staining based flow cytometry (reference value: 4.26%); assay type: functional
A-375 [13] = test: Cell cycle arrest in human A375 cells assessed as accumulation at G1 phase at 2 uM after 24 hrs by propidium iodide staining based flow cytometry (reference value: 73.6%); assay type: functional
A-375 [14] = test: Cell cycle arrest in human A375 cells assessed as accumulation at S phase at 2 uM after 24 hrs by propidium iodide staining based flow cytometry (reference value: 21.3%); assay type: functional
A-375 [15] = test: Cell cycle arrest in human A375 cells assessed as accumulation at G2/M phase at 2 uM after 24 hrs by propidium iodide staining based flow cytometry (reference value: 5.1%); assay type: functional
A-375 [16] = test: Cell cycle arrest in human A375 cells assessed as accumulation at S phase at 2 uM after 72 hrs by propidium iodide staining based flow cytometry (reference value: 21.3%); assay type: functional
A-375 [17] = test: Cell cycle arrest in human A375 cells assessed as accumulation at G1 phase at 2.5 uM after 24 hrs by propidium iodide staining based flow cytometry (reference value: 73.6%); assay type: functional
A-375 [18] = test: Cell cycle arrest in human A375 cells assessed as accumulation at G2/M phase at 2.5 uM after 24 hrs by propidium iodide staining based flow cytometry (reference value: 5.1%); assay type: functional
A-375 [19] = test: Cell cycle arrest in human A375 cells assessed as accumulation at G1 phase at 5 uM after 24 hrs by propidium iodide staining based flow cytometry (reference value: 73.6%); assay type: functional
A-375 [20] = test: Cell cycle arrest in human A375 cells assessed as accumulation at G2/M phase at 5 uM after 24 hrs by propidium iodide staining based flow cytometry (reference value: 5.1%); assay type: functional
[21] = Effect on total ERK1/2 protein level in human WM1361 cells after 30 mins by Western blot analysis; assay type: ADME, cell-based; settings: 0.5 h
Summary of the method: (§3)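 Western blot. Cells rinsed in cold PBS, lysed 30 min on ice in RIPA with protease inhibitors (1:100), cleared at 12,000 g, 4 °C. Protein measured by BCA, resolved by SDS-PAGE, transferred to PVDF, blocked in skim milk. Primary antibodies 1:500 overnight at 4 °C; secondary 1:5000 for 1 h at room temperature.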

[22] = Effect on total MEK1/2 protein level in human WM1361 cells after 30 mins by Western blot analysis; assay type: ADME, cell-based; settings: 0.5 h; summary of the method: as §3
[23] = system: Serine/threonine-protein kinase B-raf (Homo sapiens), P15056 [V600E]; test: Inhibition of BRAF V600E mutant in human A375 cells assessed as decrease in ERK1/2 phosphorylation after 30 mins by Western blot analysis; assay type: cell-based
Chain of Serine/threonine-protein kinase B-raf (Homo sapiens), P15056 [V600E] (P15056 whole entry V600E): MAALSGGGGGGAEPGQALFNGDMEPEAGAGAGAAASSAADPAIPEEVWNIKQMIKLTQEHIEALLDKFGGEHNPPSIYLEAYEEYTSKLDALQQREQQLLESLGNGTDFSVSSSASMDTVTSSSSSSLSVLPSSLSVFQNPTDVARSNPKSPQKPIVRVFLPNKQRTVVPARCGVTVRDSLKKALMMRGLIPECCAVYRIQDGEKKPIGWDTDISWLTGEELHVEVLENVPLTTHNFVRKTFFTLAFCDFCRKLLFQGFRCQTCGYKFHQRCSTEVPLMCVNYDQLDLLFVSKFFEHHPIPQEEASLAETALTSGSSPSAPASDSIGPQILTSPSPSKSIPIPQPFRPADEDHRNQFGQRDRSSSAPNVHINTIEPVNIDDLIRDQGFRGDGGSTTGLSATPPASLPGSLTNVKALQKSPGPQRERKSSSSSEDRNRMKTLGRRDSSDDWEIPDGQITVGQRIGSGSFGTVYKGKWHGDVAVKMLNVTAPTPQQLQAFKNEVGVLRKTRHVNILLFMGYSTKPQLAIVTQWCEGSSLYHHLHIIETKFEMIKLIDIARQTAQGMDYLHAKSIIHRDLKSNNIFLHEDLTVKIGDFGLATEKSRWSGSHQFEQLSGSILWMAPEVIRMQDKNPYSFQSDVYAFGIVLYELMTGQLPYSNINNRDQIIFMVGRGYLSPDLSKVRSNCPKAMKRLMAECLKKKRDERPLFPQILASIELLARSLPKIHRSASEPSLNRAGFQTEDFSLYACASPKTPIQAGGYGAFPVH
Summary of the method: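 A375 cells treated with compound at 0, 0.05, 0.1 and 0.5 µM, then PBS-rinsed and lysed in RIPA with protease inhibitors on ice for 30 min. Lysate was cleared at 12,000 g, 4 °C, and protein assayed by BCA. Samples run on SDS-PAGE and transferred to PVDF. Membranes were milk-blocked, probed with primary antibody (1:500) overnight at 4 °C, then secondary antibody (1:5000) for 1 h at room temperature.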

A-375 [24] = test: Antitumor activity against human A375 cells xenografted in nude mouse assessed as decrease in tumor weight at 10 mg/kg, ip administered every second day for 14 days and measured on day 15 relative to control; assay type: functional
Summary of the method: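 A375 cells, 3 × 10⁶ in 0.1 mL cold PBS, injected subcutaneously into right flank of nude mice. Treatment began when tumors reached ~100 mm³; mice randomized, 5 per group. Compound suspended in olive oil, given intraperitoneally every second day for 14 days. Body weight recorded every two days; tumors excised and weighed on day 15.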

Q: Which results are given for `COc1cccc(C2=NN(C(=S)Nc3ccccc3)C(c3ccc4c(c3)OCCO4)C2)c1` (stereo unspecified)?
A: GI50 [1]: > 200 µM; GI50 (HT-29): 2.92 µM; GI50 (HCT-116): > 200 µM; GI50 at 48 h [2]: > 200 µM; IC50 [3]: > 200 µM; Activity (A-375 [4]): 17.1%; viability at 2 µM (A-375 [5]): 71.1%; Activity (A-375 [6]): 6.49%; Activity (A-375 [7]): 2.24%; viability at 5 µM (A-375 [8]): 65%; Activity (A-375 [9]): 23.4%; Activity (A-375 [10]): 8.1%; Activity (A-375 [11]): 3.6%; Activity (A-375 [12]): 10.8%; Activity (A-375 [13]): 72.4%; Activity (A-375 [14]): 17.3%; Activity (A-375 [15]): 10.3%; Activity (A-375 [16]): 27.6%; Activity (A-375 [17]): 72.3%; Activity (A-375 [18]): 8.2%; Activity (A-375 [19]): 61.3%; Activity (A-375 [20]): 10.3%; Activity [21]: Non-Toxic; Activity [22]: Non-Toxic; inhibition [23]: Dose-dependent effect; fold change (FC) (A-375 [24]): 2
